GSTO1 counter: blocks human GSTO1 in RBBP9 counter-screen; recombinant GSTO1, activity-based probe fluorescence polarization; inhibition, % at 5.96 µM; 300,000 compounds, 1.1% hits;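 active = inhibition above the campaign mean inhibition plus 3 SD, cut at about 35% in these data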;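 also: 0% = GSTO1-1 with DMSO and 100% = wells lacking GSTO1-1 enzyme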
HKDC1 inhibitor: inhibitors of human hexokinase HKDC1; inhibition, % at 20 µM; Q2TB90; recombinant HKDC1, G6PDH/diaphorase resazurin coupled fluorescence; 340,000 compounds, 0.16% hits;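 active = inhibition above about 35% when tested at 20 µM, limit read from the data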;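 also: plate controls were DMSO wells with enzyme for no effect and DMSO wells lacking enzyme for full effect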
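Assay system – recombinant HKDC1 (HK5) hexokinase enzyme, produced in-house · Input – HKDC1 at 5 µg/mL · Reagent – glucose plus 1 mM ATP as hexokinase substrates · Timing – 90 min reaction incubation at room temperature, dark · Measured by – G6PDH/diaphorase-coupled fluorescence, 1 mM NADP, 100 µM resazurin, 525/613 nm · Benchmarks – DMSO-enzyme wells negative, buffer-substituted wells positive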
DTT redox prof: compounds producing H2O2 with reducing agent – biochemical, NIH compound library profiling, artefact control for MLSCN library redox annotation, primary screen; DTT-dependent redox cycling H2O2, phenol red/HRP absorbance; 100% = 100 µM peroxide control, 0% = buffer; 200,000 compounds, 0.03% hits; activation, % at 10 µM;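 active = activation of at least 50% relative to the plate's high and low controls in the primary single-dose screen; inactive = activation below 50%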;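 also: compound incubated with DTT at 0.8 mM final as the reducing agent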
SUMO HTRF inh: inhibitors of human SUMOylation (UBC9). HTRF SUMOylation assay, SAE1/SAE2 + UBC9, in vitro. inhibition, % at 35 µM. 290,000 compounds, 0.36% hits. AID 2006; in the data active = inhibition above about 50%, passing the limit was not always enough
Apaf1 inhib: human Apaf-1 inhibition; AID 489030; 330,000 compounds, 0.71% hits; reconstituted apoptosome caspase-3 activity, DEVD-Rh110 fluorescence; O14727; inhibition, % at 20 µM; active = inhibition of at least 40% at 20 µM;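 also: plate controls were DMSO wells for no effect and DEVD-CHO caspase inhibitor wells for full effect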
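System – cell-free apoptosome with Apaf-1, procaspase-3 and caspase-9 · Buffer or medium – pH 7.5 Hepes buffer with CHAPS, BSA, DTT · Also added – cytochrome c with DEVD-Rh110 · Times – 30 min compound preincubation, 50 min activation, room temperature · Technique – Rh110 fluorescence intensity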
Apaf-1 inh conf: Apaf-1 inhibition, single-dose confirmed. shares compounds with Apaf1 inhib. reconstituted apoptosome, caspase-3 DEVD-Rh110 fluorescence. inhibition, % at 20 µM. 1,800 compounds, 25% hits. AID 504614;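 active = mean inhibition of at least 40% at 20 µM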;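 also: plate controls were DMSO wells for no effect and DEVD-CHO caspase inhibitor control wells for full effect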
Rh110 interf inh: counter-screen for Apaf-1 inhibitors: fluorescence interference. shares compounds with Apaf1 inhib. Rh110 fluorescence interference, quenched caspase reaction. activation (fluorescence interference), % at 20 µM. 1,800 tested, under 10 active. AID 504615;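 active = signal rise of 40% or more at 20 µM, treated as a fluorescence artifact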
Fluor interf inh: counter-screen for Apaf-1 inhibitors: fluorescence interference, dose response | fluorescence interference counterscreen, Apaf-1 assay format | shares compounds with Apaf1 inhib | IC50, µM | 460 tested, under 10 active; call rule not given here
Starred values were filed as active, the others as inactive; x = no result shown. Compounds with a hit are over-represented: about 1.4% of the library has one in this group of screens.

SMILES	GSTO1 counter	HKDC1 inhibitor	DTT redox prof	SUMO HTRF inh	Apaf1 inhib	Apaf-1 inh conf	Rh110 interf inh	others
COc1cccc(CN(C)C(=O)c2ccc(C)c(S(=O)(=O)N3CCCCC3)c2)c1	x	3	x	x	40*	40	11
O=C(CC1(CC(=O)N2CCOCC2)CCCC1)Nc1ccccc1	x	4	x	x	-12	x	x
Cn1c(SCC(=O)NN2C(=O)NC(C)(c3ccccc3)C2=O)nnc1-c1ccncc1 (configuration not stated)	x	-6	x	x	-10	x	x
CCc1ccccc1NC(=O)CCNS(=O)(=O)c1cc(Br)cnc1N	5	0	x	x	49*	12	9
Cc1ccc(CN(C)C(=O)C2CCC(=O)N(C3CCCCCC3)C2)cc1 (configuration not stated)	-2	-2	x	11	12	x	x
CCOC(=O)N1CCN(C(=O)c2ccc(S(=O)(=O)Nc3ccccc3)cc2)CC1	x	-4	x	x	-3	x	x
c1ccc2c(c1)OCCOCCOCCOCCOCCOc1ccccc1OCCOCCOCCO2	1	-9	0	-6	2	x	x
COc1ccccc1CNC(=O)c1sccc1-c1ccccc1	2	0	x	2	5	x	x
Oc1c(C=NCc2ccccc2)sc2ccccc12	5	-7	0	3	10	x	x
CC(=O)Nc1ccc(C(=O)NC(C)c2ccc(-n3ccnc3)cc2)cc1 (configuration not stated)	3	-2	x	18	8	x	x
CCOc1ccc(-c2cc(C(=O)NCCCn3ccnc3)c3cc(Br)ccc3n2)cc1	-10	0	x	4	42*	-1	9
C#CCCOC(=O)N1C2=NC(C(=O)OC)=C(C(=O)OC)[C@@H]3Nc4ccccc4[C@]23C[C@H]1C(=O)OC	-4	-1	x	x	x	x	x
O=C1C=C(Nc2ccccc2)C(=O)c2ccccc21	32	12	0	15	17	x	x
Cc1nnc(N/N=C/c2ccc(-c3ccccc3F)o2)n1N	30	0	1	21	10	x	x
COc1ccc(-n2c(N)c(C(=O)NCC3CCCO3)c3nc4ccccc4nc32)c(OC)c1 (configuration not stated)	18	2	2	82	66*	27	12
C#CCOCCOCCOCCNc1nc(N2CCN(C(=O)CCCCCCCCCCNC(=O)[C@@H](CCC(=O)O)n3cc(CCCCCN)nn3)CC2)nc(N2CCN(C(=O)CCCCCCCCCCNC(=O)[C@H]([C@@H](C)CC)n3cc(CCCCCN)nn3)CC2)n1	6	-2	x	x	61*	37	12
OCCN1CCN(CCCN2c3ccccc3Sc3ccc(C(F)(F)F)cc32)CC1	0	-2	0	6	48*	9	5
CN(C)CCCN1c2ccccc2Sc2ccc(C(F)(F)F)cc21	3	3	0	0	43*	9	16
Cc1cccc(-c2cc3c(nn2)-c2ccccc2C3=O)c1	23	15	0	9	91*	13	10
COc1ccc(CC2(CO)CCN(S(=O)(=O)c3sccc3C)CC2)cc1	2	13	0	-7	8	x	x
Cc1cccc(NC(=O)c2ccc([N+](=O)[O-])cc2Cl)n1	2	-9	0	-3	12	x	x
CCSc1ccc2c(c1)N(CCCN1CCN(C)CC1)c1ccccc1S2	3	1	x	x	57*	18	-1
c1ccc(-c2sc3ccccc3c2-c2ccc(OCCN3CCCCC3)cc2)cc1	x	-3	x	x	52*	6	9
COc1cc(NCc2ccccc2)c2ncn(Cc3ccccc3)c2c1	x	13	x	x	50*	28	4

Screening data as filed in PubChem BioAssay.
